Experimental data as given in ChEMBL document CHEMBL1148788 (J Med Chem, 2007).
Values joined by “and” are separate entries in the source; they are usually repeats but may differ in a detail not shown here. Equal entries are not always repeated. Active and inactive are the calls of the source. The calls are words filed in the database; no cut-off is given here.

Experiments:
[1] = Displacement of [3H]methyllycaconitine from chimeric alpha-7nAChR D197A mutant/5HT3A receptor in tsA201 cells; type: cell-based, Homo sapiens
Method in brief: (§1)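 tsA-201 cells transiently transfected with 4 µg WT or mutant α7/5-HT3A chimera and assayed 2 days later. Membranes washed twice at 50000g in 50 mM Tris-HCl pH 7.2. Incubated with 0.5 nM [3H]MLA and compound for 2.5 h at room temperature with shaking; nonspecific binding with 5 mM (S)-nicotine. PEI-soaked GF/C filtration, scintillation counting. Ki derived; duplicate, 3–7 experiments.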

tsA201 [2] = assay: Displacement of [3H]methyllycaconitine from chimeric alpha-7nAChR W55A/Y195A mutant /5HT3A receptor in tsA201 cells; type: cell-based; conditions: Homo sapiens; method in brief: as §1
[3] = Displacement of [3H]methyllycaconitine from chimeric alpha-7nAChR K145R mutant /5HT3A receptor in tsA201 cells; type: cell-based, Homo sapiens; method in brief: as §1
[4] = biological target: Neuronal acetylcholine receptor; alpha4/beta2 (Rattus norvegicus, UniProt P09483+P12390); assay: Displacement of [3H]epibatidine from rat recombinant alpha-4-beta-2 nAChR in HEK293 cell line; type: cell-based
Sequence of Neuronal acetylcholine receptor; alpha4/beta2 (P09483 whole entry): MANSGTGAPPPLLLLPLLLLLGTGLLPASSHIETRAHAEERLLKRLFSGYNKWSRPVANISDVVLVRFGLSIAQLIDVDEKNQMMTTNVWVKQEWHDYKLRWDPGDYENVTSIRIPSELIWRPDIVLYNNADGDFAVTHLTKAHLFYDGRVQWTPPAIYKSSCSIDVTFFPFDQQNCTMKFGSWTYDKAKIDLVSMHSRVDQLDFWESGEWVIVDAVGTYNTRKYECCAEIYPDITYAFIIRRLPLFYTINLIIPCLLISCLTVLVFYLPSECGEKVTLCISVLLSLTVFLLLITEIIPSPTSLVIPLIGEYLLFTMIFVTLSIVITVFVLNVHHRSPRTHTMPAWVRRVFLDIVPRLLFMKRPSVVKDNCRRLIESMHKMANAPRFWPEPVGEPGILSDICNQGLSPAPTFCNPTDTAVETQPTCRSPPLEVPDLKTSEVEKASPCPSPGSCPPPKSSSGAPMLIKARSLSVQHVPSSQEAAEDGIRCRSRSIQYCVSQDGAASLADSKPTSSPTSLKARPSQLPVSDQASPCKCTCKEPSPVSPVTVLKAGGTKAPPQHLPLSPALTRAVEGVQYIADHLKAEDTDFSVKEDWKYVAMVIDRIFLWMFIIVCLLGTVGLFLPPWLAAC
Sequence of Neuronal acetylcholine receptor; alpha4/beta2 (P12390 whole entry): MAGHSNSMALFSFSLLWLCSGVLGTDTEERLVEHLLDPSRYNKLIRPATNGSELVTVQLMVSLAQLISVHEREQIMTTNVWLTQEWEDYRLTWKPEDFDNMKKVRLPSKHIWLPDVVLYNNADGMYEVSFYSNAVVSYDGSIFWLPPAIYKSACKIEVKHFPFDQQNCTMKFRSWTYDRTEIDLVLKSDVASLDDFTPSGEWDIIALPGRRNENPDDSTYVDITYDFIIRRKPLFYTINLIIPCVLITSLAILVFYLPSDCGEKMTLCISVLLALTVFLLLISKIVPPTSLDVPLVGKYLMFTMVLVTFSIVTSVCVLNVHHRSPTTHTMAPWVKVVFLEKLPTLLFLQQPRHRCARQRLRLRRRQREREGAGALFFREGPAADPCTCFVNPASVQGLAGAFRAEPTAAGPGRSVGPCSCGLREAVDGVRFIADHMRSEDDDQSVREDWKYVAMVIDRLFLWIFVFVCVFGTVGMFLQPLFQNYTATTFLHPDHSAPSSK

[5] = biological target: T1, Neuronal acetylcholine receptor; alpha3/beta4 (Rattus norvegicus, UniProt P04757+P12392); assay: Displacement of [3H]epibatidine from recombinant rat alpha-3-beta-4 nAChr in HEK293 cell line; type: cell-based
T1 sequence (P04757 whole entry): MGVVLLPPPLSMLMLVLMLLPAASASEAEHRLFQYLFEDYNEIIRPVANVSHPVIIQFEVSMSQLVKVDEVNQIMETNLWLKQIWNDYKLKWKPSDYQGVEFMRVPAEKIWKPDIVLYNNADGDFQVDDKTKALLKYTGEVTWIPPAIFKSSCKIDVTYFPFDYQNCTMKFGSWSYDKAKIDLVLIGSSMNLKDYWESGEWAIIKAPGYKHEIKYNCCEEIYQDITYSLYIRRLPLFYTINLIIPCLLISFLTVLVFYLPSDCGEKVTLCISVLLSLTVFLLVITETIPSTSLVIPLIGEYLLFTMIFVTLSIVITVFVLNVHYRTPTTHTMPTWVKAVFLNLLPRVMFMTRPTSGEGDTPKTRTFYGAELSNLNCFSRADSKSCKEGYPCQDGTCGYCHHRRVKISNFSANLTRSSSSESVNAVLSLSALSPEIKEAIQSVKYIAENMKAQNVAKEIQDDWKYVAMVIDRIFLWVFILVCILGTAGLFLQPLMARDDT
T1 sequence (P12392 whole entry): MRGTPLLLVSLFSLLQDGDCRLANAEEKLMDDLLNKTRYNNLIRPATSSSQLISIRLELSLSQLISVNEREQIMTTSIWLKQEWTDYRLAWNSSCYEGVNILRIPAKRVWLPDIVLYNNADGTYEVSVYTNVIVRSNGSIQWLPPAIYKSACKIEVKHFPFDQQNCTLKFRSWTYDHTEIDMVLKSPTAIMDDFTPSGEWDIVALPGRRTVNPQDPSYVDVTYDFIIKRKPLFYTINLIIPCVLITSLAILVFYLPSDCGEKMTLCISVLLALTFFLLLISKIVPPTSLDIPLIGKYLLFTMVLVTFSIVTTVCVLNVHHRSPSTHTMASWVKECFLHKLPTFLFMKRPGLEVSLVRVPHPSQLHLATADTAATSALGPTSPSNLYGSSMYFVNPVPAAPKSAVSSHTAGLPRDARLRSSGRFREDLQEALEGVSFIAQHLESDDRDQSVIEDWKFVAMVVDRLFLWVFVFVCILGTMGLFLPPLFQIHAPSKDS

[6] = biological target: Neuronal acetylcholine receptor; alpha4/beta4 (Rattus norvegicus, UniProt P09483+P12392); assay: Displacement of [3H]epibatidine from recombinant rat alpha-4-beta-4 nAChr in HEK293 cell line; type: cell-based
Sequence of Neuronal acetylcholine receptor; alpha4/beta4 (P09483 whole entry): as the sequence (P09483 whole entry) above
Sequence of Neuronal acetylcholine receptor; alpha4/beta4 (P12392 whole entry): as the sequence (P12392 whole entry) above

[7] = biological target: T2, Neuronal acetylcholine receptor subunit alpha-7 (Homo sapiens, UniProt P36544); assay: Displacement of [3H]methyllycaconitine from human alpha-7 in tsA201 cells coexpressed with 5HT3A receptor; type: cell-based
Target sequence in this assay (P36544 whole entry): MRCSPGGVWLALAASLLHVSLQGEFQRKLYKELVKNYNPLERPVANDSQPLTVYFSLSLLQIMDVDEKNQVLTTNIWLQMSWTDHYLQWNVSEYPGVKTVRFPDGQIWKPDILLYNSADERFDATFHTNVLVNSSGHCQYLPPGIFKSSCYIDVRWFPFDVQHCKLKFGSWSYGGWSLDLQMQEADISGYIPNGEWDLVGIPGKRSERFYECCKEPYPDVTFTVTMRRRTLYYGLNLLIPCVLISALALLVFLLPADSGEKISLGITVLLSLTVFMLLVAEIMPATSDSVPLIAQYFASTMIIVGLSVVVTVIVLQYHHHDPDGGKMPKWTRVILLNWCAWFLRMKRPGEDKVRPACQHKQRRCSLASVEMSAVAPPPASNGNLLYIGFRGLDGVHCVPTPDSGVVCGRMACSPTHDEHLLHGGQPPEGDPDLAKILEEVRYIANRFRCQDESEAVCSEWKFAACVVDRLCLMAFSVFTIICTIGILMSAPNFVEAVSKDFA

[8] = biological target: T2, Neuronal acetylcholine receptor subunit alpha-7; assay: Displacement of [3H]methyllycaconitine from alpha7 nAChR in tsA201 cells co-expressed with Ric3; type: cell-based
Target sequence in this assay (P36544 whole entry): as above

[9] = biological target: T3, 5-hydroxytryptamine receptor 3A (Homo sapiens, UniProt P46098); assay: Displacement of [3H]GR65630 from human 5HT3A receptor in HEK293 cells; type: cell-based
T3 sequence (P46098 whole entry): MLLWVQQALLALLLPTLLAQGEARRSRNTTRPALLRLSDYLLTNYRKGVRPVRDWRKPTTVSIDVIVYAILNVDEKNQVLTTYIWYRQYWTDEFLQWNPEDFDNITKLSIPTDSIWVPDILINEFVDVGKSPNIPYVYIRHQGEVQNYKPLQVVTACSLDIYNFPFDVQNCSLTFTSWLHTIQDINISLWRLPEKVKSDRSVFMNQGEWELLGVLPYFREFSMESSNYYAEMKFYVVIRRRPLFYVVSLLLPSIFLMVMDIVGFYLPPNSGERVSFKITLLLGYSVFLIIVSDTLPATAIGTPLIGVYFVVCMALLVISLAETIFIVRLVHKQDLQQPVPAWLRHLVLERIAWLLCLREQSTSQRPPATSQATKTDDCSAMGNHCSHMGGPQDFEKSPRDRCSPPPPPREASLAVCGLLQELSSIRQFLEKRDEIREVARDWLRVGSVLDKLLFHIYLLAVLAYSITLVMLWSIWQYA

[10] = biological target: T2, Neuronal acetylcholine receptor subunit alpha-7; assay: Antagonist activity at human alpha-7 nAChR in tsA201 cells coexpressed with Ric3 by FMP assay; type: functional, cell-based
Target sequence in this assay (P36544 whole entry): as the sequence (P36544 whole entry) above

[11] = biological target: T1, Neuronal acetylcholine receptor; alpha3/beta4; assay: Antagonist activity at rat alpha3beta4 nAChR expressed in HEK293 cells by FMP assay; type: functional, cell-based, Homo sapiens
[12] = biological target: T3, 5-hydroxytryptamine receptor 3A; assay: Antagonist activity at human 5HT3A receptor expressed in HEK293 cells by FMP assay; type: functional, cell-based
cells = type: functional, cell-based; conditions: Homo sapiens, HEK293
[13] = biological target: T4, Glycine receptor subunit alpha-1 (Homo sapiens, UniProt P23415); assay: Antagonist activity at human glycine alpha-1 receptor in HEK293 cells by FMP assay; type: functional, cell-based
T4 sequence (P23415 whole entry): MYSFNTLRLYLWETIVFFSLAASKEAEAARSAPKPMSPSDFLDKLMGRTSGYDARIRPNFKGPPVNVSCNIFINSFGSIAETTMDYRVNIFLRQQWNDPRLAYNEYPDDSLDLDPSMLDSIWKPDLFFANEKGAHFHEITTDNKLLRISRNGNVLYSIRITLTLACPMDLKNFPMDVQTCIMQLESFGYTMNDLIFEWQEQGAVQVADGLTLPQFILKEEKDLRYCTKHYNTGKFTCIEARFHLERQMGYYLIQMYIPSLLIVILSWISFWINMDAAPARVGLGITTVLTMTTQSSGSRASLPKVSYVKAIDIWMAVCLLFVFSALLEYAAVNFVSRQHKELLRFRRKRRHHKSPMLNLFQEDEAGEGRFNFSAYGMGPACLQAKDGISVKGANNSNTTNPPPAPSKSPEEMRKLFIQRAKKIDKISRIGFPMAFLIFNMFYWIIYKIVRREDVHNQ

[14] = biological target: T2, Neuronal acetylcholine receptor subunit alpha-7; assay: Displacement of [3H]methyllycaconitine from chimeric alpha7nAChR/5HT3A in tsA201 cells; type: cell-based
Target sequence in this assay (P36544 23-502 limits assumed): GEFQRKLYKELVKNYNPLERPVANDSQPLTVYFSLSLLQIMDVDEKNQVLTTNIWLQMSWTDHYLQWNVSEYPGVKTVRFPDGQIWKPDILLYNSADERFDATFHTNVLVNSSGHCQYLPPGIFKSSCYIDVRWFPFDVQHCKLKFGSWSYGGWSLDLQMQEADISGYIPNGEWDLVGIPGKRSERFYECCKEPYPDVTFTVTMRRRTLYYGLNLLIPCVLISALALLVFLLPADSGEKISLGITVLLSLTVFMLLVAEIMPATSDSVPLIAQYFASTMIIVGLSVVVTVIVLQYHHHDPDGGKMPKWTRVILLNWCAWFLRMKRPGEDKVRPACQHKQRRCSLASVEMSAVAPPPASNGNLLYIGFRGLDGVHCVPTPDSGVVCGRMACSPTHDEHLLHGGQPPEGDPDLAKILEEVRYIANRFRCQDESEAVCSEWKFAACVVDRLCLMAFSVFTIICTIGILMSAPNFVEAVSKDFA

[15] = Displacement of [3H]methyllycaconitine from chimeric alpha-7nAChR W55A mutant /5HT3A receptor in tsA201 cells; type: cell-based, Homo sapiens; method in brief: as §1
[16] = Displacement of [3H]methyllycaconitine from chimeric alpha7nAChR W55Y mutant/5HT3A receptor in tsA201 cells; type: cell-based, Homo sapiens; method in brief: as §1
[17] = Displacement of [3H]methyllycaconitine from chimeric alpha7nAChR R79A mutant/5HT3A receptor R79A mutant in tsA201 cells; type: cell-based, Homo sapiens; method in brief: as §1
tsA201 [18] = assay: Displacement of [3H]methyllycaconitine from chimeric alpha-7nAChR Y93A mutant/5HT3A receptor in tsA201 cells; type: cell-based; conditions: Homo sapiens; method in brief: as §1
[19] = Displacement of [3H]methyllycaconitine from chimeric alpha-7nAChR N107A mutant/5HT3A receptor in tsA201 cells; type: cell-based, Homo sapiens; method in brief: as §1
[20] = Displacement of [3H]methyllycaconitine from chimeric alpha7nAChR K145A mutant/5HT3A receptor in tsA201 cells; type: cell-based, Homo sapiens; method in brief: as §1
[21] = Displacement of [3H]methyllycaconitine from chimeric alpha-7nAChR S148A mutant /5HT3A receptor in tsA201 cells; type: cell-based, Homo sapiens; method in brief: as §1
tsA201 [22] = assay: Displacement of [3H]methyllycaconitine from chimeric alpha-7nAChR W149A mutant/5HT3A receptor in tsA201 cells; type: cell-based; conditions: Homo sapiens; method in brief: as §1
tsA201 [23] = assay: Displacement of [3H]methyllycaconitine from chimeric alpha-7nAChR W149Y mutant/5HT3A receptor W149Y mutant in tsA201 cells; type: cell-based; conditions: Homo sapiens; method in brief: as §1
[24] = Displacement of [3H]methyllycaconitine from chimeric alpha-7nAChR S150A mutant/5HT3A receptor in tsA201 cells; type: cell-based, Homo sapiens; method in brief: as §1
[25] = Displacement of [3H]methyllycaconitine from chimeric alpha-7nAChR Y168A mutant/5HT3A receptor in tsA201 cells; type: cell-based, Homo sapiens; method in brief: as §1
tsA201 [26] = assay: Displacement of [3H]methyllycaconitine from chimeric alpha-7nAChR Y188A mutant/5-HT3A receptor in tsA201 cells; type: cell-based; conditions: Homo sapiens; method in brief: as §1
[27] = Displacement of [3H]methyllycaconitine from chimeric alpha7nAChR Y195A mutant/5HT3A receptor in tsA201 cells; type: cell-based, Homo sapiens; method in brief: as §1
[28] = Displacement of [3H]methyllycaconitine from chimeric alpha-7nAChR Y195F mutant/5HT3A receptor in tsA201 cells; type: cell-based, Homo sapiens; method in brief: as §1
[29] = Antagonist activity at human alpha7nAChR Y93A mutant co-expressed with human Ric3 in tsA201 cells by FMP assay; type: functional, cell-based
[30] = Antagonist activity at human alpha7 nAChR W149Y mutant co-expressed with human Ric3 in tsA201 cells by FMP assay; type: functional, cell-based
[31] = Antagonist activity at human alpha-7 nAChR Y188A mutant coexpressed with human Ric3 in tsA201 cells by FMP assay; type: functional, cell-based
[32] = Antagonist activity at human alpha-7 nAChR Y195A mutant coexpressed with human Ric3 in tsA201 cells by FMP assay; type: functional, cell-based
[33] = biological target: T2, Neuronal acetylcholine receptor subunit alpha-7
Target sequence in this assay (P36544 whole entry): as the sequence (P36544 whole entry) above

Structure (SMILES): C[N+](C)(C)Cc1c2n(c3ccccc13)Cc1c(C[N+](C)(C)C)c3ccccc3n1C2.[I-].[I-]
- Ki [1]: 6.3 µM
- pKi [1]: 5.2
- Activity (tsA201 [2]): inactive
- Ki [3]: 5.2 µM
- pKi [3]: 5.28
- Ki [4]: > 100 µM
- Ki ([4]; read-out: Ki): > 100 µM
- Ki [5]: > 100 µM
- pKi ([5]; hek293): < 4
- Ki [6]: > 100 µM
- pKi ([6]; hek293): < 4
- Ki ([7]; read-out: Ki): 2.4 µM
- Ki ([7]; read-out: pKi (converted)): 2.51 µM
- Ki ([8]; read-out: Ki): 1.3 µM
- Ki ([8]; read-out: pKi (converted)): 1.26 µM
- Ki [9]: > 100 µM
- pKi ([9]; hek293): < 4
- IC50 ([10]; read-out: IC50): 30 µM
- IC50 ([10]; read-out: pIC50 (converted)): 100 µM
- pIC50 ([11]; hek293): < 4
- IC50 ([11]; read-out: IC50): > 100 µM
- pIC50 ([12]; hek293): < 4
- IC50 ([12]; read-out: IC50): > 100 µM
- IC50 (cells; read-out: IC50): > 100 µM
- IC50 (cells; read-out: pIC50 (converted)): > 100 µM
- IC50 [13]: > 100 µM
- pIC50 ([13]; hek293): < 4
- Ki [14]: 4.42 µM
- pKi [14]: 5.35
- Ki [15]: 1.1 µM
- pKi [15]: 5.94
- Ki [16]: 2.4 µM
- pKi [16]: 5.61
- Ki [17]: 7.6 µM
- pKi [17]: 5.12
- Activity (tsA201 [18]): inactive
- Ki [19]: 15 µM
- pKi [19]: 4.82
- Ki [20]: 7.2 µM
- pKi [20]: 5.14
- Ki [21]: 0.43 µM
- pKi [21]: 6.37
- Activity (tsA201 [22]): inactive
- Activity (tsA201 [23]): inactive
- Ki [24]: 6 µM
- pKi [24]: 5.22
- Ki [25]: 5.1 µM
- pKi [25]: 5.29
- Activity (tsA201 [26]): inactive
- Ki [27]: 22 µM
- pKi [27]: 4.66
- Ki [28]: 8.3 µM
- pKi [28]: 5.08

Structure (SMILES): CCN1C[C@]2(COC(=O)c3ccccc3N3C(=O)C[C@H](C)C3=O)CC[C@H](OC)[C@@]34[C@@H]5C[C@H]6[C@H](OC)[C@@H]5[C@](O)(C[C@@H]6OC)[C@](O)([C@@H](OC)[C@H]23)[C@@H]14 [METHYLLYCACONITINE]
- Ki [1]: 0.0055 µM
- pKi [1]: 8.26
- Activity (tsA201 [2]): inactive
- Ki [3]: 0.0043 µM
- pKi [3]: 8.37
- IC50 ([29]; read-out: IC50): 10 µM
- IC50 ([29]; read-out: pIC50 (converted)): 31.6 µM
- IC50 ([30]; read-out: IC50): 0.089 µM
- IC50 ([30]; read-out: pIC50 (converted)): 10 µM
- IC50 ([31]; read-out: IC50): 1.8 µM
- IC50 ([31]; read-out: pIC50 (converted)): 1.82 µM
- IC50 ([32]; read-out: IC50): 0.32 µM
- IC50 ([32]; read-out: pIC50 (converted)): 0.324 µM
- Ki ([7]; read-out: Ki): 0.0011 µM
- Ki ([7]; read-out: pKi (converted)): 0.001 µM
- Ki ([8]; read-out: Ki): 0.0061 µM
- Ki ([8]; read-out: pKi (converted)): 0.00631 µM
- IC50 ([10]; read-out: IC50): 0.0083 µM
- IC50 ([10]; read-out: pIC50 (converted)): 0.00832 µM
- Ki [14]: 0.0016 µM
- pKi [14]: 8.79
- Ki [15]: 0.024 µM
- pKi [15]: 7.62
- Ki [16]: 0.0045 µM
- pKi [16]: 8.35
- Ki [17]: 0.0035 µM
- pKi [17]: 8.45
- Activity (tsA201 [18]): inactive
- Ki [19]: 0.0032 µM
- pKi [19]: 8.42
- Ki [20]: 0.0039 µM
- pKi [20]: 8.41
- Ki [21]: 0.0025 µM
- pKi [21]: 8.6
- Activity (tsA201 [22]): inactive
- Activity (tsA201 [23]): inactive
- Ki [24]: 0.0035 µM
- pKi [24]: 8.45
- Ki [25]: 0.0019 µM
- pKi [25]: 8.71
- Activity (tsA201 [26]): inactive
- Ki [27]: 0.013 µM
- pKi [27]: 7.89
- Ki [28]: 0.0017 µM
- pKi [28]: 8.78
- IC50 [33]: 0.0083 µM and 0.00832 µM
